Conditions in all cases: in vivo
For data set [1], the system named is Rattus norvegicus. Briefly: Saluretic property was estimated by the excretion of Na+ in rat administered orally; microequiv of Na+ at 16.5 mg/kg […]. It is filed as ADME, organism-based. The arrangement: dose 16.5 mg/kg. An outline of the steps:
(§1)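 Rats dosed orally; urinary Na+ excretion (microequiv) scored per dose level. Each score is the geometric mean of three animals per cage, with three cages per dose.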

Data set [2] concerns Rattus norvegicus. The data set is described as follows: Saluretic property was estimated by the excretion of Na+ in rat administered orally; microequiv of Na+ at 5 mg/kg […]. It is filed as ADME, organism-based. The arrangement: dose 5 mg/kg. An outline of the steps: as §1
Data set [3] deals with Rattus norvegicus. Briefly: Saluretic property (excretion of Na+ in rat after PO dosing). The class given is ADME, organism-based. In short, it runs like this:
as §1

The species named for data set [4] is Rattus norvegicus. Briefly: Saluretic property (excretion of Na+ in rat). The class given is ADME, organism-based. An outline of the steps:
as §1

The subject of data set [5] is Canis familiaris. Briefly: Saluretic property was estimated by the excretion of Na+ in dog administered intravenously; microequiv of Na+/min at 5 mg/kg iv stat, 400-599. It is filed as ADME, organism-based, Canis lupus familiaris. The arrangement: dose 5 mg/kg, route intravenous. An outline of the steps: (§2)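 Dogs of 15-20 kg were given a single stat intravenous dose of 5 mg/kg and Na+ excretion was measured in microequiv/min. The score is the average of two dogs, or three where designated.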

The subject of data set [6] is Canis familiaris. Briefly: Saluretic property was estimated by the excretion of Na+ in dog administered intravenously; microequiv of Na+/min at 5 mg/kg iv stat, 800-899. The arrangement: dose 5 mg/kg, route intravenous. It is filed as ADME, organism-based, Canis lupus familiaris. In short, it runs like this: as §2
Data set [7] has as its system Canis familiaris. The data set is described as follows: Saluretic property was estimated by the excretion of Na+ in dog administered intravenously; microequiv of Na+/min at 5 mg/kg iv stat, 100-249. The class given is ADME, organism-based, Canis lupus familiaris. The arrangement: dose 5 mg/kg, route intravenous. In short, it runs like this:
as §2

The test system of data set [8] is Rattus norvegicus. Briefly: Saluretic property was estimated by the excretion of Na+ in rat administered orally; microequiv of Na+ at 50 mg/kg […]. It is filed as ADME, organism-based. The arrangement: dose 50 mg/kg. In short, it runs like this:
as §1

The test system of data set [9] is Rattus norvegicus. The data set is described as follows: Saluretic property was estimated by the excretion of Na+ in rat administered orally; microequiv of Na+ at 81 mg/kg […]. It is filed as ADME, organism-based. The arrangement: dose 81 mg/kg. In short, it runs like this: as §1
Data set [10] concerns Canis familiaris. Briefly: Saluretic property was estimated by the excretion of Na+ in dog administered intravenously; microequiv of Na+/min at 5 mg/kg iv stat, […]. The arrangement: dose 5 mg/kg, route intravenous. The class given is ADME, organism-based, Canis lupus familiaris. In short, it runs like this: as §2
The subject of data set [11] is Rattus norvegicus. Briefly: Saluretic property was estimated by the excretion of Na+ in rat administered orally; microequiv of Na+ at 1 mg/kg […]. The arrangement: dose 1 mg/kg. It is filed as ADME, organism-based. An outline of the steps: as §1

Turning to `CCNS(=O)(=O)Oc1c(I)cc(C(C)(C)C)cc1CN.Cl`, the Saluretic potency is 1.4 u equiv in the data set on Rattus norvegicus [1]; 0.5 u equiv in the data set with Rattus norvegicus [2]; 2.4 u equiv in the data set on Rattus norvegicus [3]; 2.9 u equiv in the data set listed under Rattus norvegicus [4]; 400 u equiv min-1 in the data set on Canis familiaris [5].
Turning to `Cl.NCc1c(O)c(Cl)cc(Cl)c1Cl`, the Saluretic potency with Canis familiaris [6] is 800 u equiv min-1; in the data set with Rattus norvegicus [1], 1.4 u equiv; in the data set with Rattus norvegicus [2] it was 0.5 u equiv; in the data set on Rattus norvegicus [3], 2.4 u equiv; in the data set filed under Rattus norvegicus [4], 2.9 u equiv.
As to `CCOC(=O)COc1c(I)cc(C(C)(C)C)cc1CN.Cl`, the results for the Saluretic potency in the data set on Canis familiaris [7], in the data set with Rattus norvegicus [8] and with Rattus norvegicus [9] were 100 u equiv min-1, below 0.2 u equiv and below 0.3 u equiv, respectively.
As to `CNCc1cc(C(C)(C)C)cc(I)c1O`, the Saluretic potency is 250 u equiv min-1 in the data set on Canis familiaris [10]; 0.7 u equiv in the data set on Rattus norvegicus [11]; 3.3 u equiv in the data set with Rattus norvegicus [1]; 2.6 u equiv in the data set on Rattus norvegicus [2]; 3.6 u equiv with Rattus norvegicus [3].

The values above are taken from ChEMBL document CHEMBL1122081, “2-(Aminomethyl)phenols, a new class of saluretic agents. 4. Effects of oxygen and/or nitrogen substitution” (J Med Chem, 1982).
